Laboratory results as given in ChEMBL document CHEMBL1149126, “3-phenyl-6-(2-pyridyl)methyloxy-1,2,4-triazolo[3,4-a]phthalazines and analogues: high-affinity gamma-aminobutyric acid-A benzodiazepine receptor ligands with alpha 2, alpha 3, and alpha 5-subtype binding selectivity over alpha 1” (J Med Chem, 2004).

Assays:
[1] = molecular target: T1, GABA-A receptor; alpha-3/beta-3/gamma-2 (Homo sapiens, UniProt P18507+P28472+P34903); experiment: Binding affinity for human GABA-A receptor alpha-3-beta-3-gamma-2 subunits in L(tk-) cells; format: cell-based
T1 sequence (P18507 whole entry): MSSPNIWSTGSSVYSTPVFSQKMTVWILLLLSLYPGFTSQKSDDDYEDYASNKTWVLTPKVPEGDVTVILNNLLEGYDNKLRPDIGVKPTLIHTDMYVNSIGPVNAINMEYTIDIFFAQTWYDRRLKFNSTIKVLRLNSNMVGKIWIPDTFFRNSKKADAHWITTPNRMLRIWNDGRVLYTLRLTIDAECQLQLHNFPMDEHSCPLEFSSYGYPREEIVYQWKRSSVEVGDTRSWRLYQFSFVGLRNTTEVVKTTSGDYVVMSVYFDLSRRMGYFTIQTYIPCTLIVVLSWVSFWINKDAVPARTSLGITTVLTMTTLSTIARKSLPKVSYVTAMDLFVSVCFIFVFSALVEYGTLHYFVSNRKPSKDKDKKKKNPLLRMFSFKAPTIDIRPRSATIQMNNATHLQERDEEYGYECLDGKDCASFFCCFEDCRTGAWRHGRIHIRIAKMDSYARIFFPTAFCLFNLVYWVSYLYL
T1 sequence (P28472 whole entry): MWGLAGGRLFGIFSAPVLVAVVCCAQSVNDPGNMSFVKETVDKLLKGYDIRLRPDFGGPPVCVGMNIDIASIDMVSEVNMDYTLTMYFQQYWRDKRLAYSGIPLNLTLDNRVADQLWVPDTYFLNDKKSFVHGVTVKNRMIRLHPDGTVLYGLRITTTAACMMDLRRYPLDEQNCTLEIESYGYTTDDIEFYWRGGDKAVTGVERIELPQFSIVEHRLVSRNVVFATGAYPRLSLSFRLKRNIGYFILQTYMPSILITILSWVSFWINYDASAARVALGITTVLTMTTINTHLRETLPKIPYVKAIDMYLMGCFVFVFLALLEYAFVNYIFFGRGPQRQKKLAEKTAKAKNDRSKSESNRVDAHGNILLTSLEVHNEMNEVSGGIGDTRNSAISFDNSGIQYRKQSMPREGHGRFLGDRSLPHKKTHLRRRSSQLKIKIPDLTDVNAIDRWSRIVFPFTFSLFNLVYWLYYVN
T1 sequence (P34903 whole entry): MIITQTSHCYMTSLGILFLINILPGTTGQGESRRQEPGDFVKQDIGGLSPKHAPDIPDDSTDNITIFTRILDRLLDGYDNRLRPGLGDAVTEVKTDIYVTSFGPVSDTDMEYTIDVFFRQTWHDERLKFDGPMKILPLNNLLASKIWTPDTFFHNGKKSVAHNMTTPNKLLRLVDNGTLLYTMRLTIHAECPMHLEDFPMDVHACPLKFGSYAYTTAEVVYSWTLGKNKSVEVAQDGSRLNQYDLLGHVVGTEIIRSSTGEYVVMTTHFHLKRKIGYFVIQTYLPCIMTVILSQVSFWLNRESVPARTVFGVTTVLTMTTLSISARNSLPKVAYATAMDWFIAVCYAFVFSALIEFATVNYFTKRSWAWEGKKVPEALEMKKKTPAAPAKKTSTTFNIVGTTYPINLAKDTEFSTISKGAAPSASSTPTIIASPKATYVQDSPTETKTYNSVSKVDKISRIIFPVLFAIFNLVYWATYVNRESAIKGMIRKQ

[2] = molecular target: T2, GABA-A receptor; alpha-2/beta-3/gamma-2 (Homo sapiens, UniProt P18507+P28472+P47869); experiment: Binding affinity for human GABA-A receptor alpha-2-beta-3-gamma-2 subunits in L(tk-) cells; format: cell-based
T2 sequence (P18507 whole entry): T1 sequence (P18507 whole entry)
T2 sequence (P28472 whole entry): T1 sequence (P28472 whole entry)
T2 sequence (P47869 whole entry): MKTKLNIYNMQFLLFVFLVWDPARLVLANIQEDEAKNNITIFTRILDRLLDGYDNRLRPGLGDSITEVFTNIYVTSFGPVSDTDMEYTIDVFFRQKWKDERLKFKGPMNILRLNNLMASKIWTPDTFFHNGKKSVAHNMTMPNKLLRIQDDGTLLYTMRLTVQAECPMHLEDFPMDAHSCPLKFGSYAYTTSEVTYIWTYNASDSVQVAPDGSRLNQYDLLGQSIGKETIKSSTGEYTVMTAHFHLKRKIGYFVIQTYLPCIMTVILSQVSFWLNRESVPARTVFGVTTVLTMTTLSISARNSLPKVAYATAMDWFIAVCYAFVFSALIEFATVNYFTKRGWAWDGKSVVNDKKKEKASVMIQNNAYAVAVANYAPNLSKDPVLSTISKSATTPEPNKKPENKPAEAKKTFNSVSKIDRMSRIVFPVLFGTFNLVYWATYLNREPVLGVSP

[3] = molecular target: T3, GABA-A receptor; alpha-3/beta-3/gamma-2 (Homo sapiens) (UniProt P18507+P28472+P34903); experiment: Partial agonistic activity against GABA-A receptor alpha-3-beta-3-gamma-2
[4] = molecular target: T4, GABA-A receptor; alpha-1/beta-3/gamma-2 (Homo sapiens) (UniProt P14867+P18507+P28472); experiment: Inverse agonistic activity against GABA-A receptor alpha-1-beta-3-gamma-2 subunits; format: functional
[5] = molecular target: T5, GABA-A receptor; alpha-5/beta-3/gamma-2 (Homo sapiens) (UniProt P18507+P28472+P31644); experiment: Partial agonistic activity against GABA-A receptor alpha-5-beta-3-gamma-2 subunits; format: functional
[6] = molecular target: T6, GABA-A receptor; alpha-1/beta-3/gamma-2 (Homo sapiens, UniProt P14867+P18507+P28472); experiment: Binding affinity for human GABA-A receptor alpha-1-beta-3-gamma-2 subunits in L(tk-) cells
T6 sequence (P14867 whole entry): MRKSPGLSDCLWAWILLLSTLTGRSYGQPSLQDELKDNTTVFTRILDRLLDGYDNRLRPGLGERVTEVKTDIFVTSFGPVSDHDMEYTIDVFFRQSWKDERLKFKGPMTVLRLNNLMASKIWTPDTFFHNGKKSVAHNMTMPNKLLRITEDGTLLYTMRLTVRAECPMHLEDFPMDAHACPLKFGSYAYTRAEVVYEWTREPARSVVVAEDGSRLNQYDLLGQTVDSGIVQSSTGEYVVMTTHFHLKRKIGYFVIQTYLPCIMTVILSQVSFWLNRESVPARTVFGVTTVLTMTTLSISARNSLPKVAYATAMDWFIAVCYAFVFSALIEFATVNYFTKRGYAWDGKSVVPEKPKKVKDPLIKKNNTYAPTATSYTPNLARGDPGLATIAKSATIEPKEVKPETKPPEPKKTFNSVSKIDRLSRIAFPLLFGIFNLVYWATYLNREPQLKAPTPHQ
T6 sequence (P18507 whole entry): T1 sequence (P18507 whole entry)
T6 sequence (P28472 whole entry): T1 sequence (P28472 whole entry)

[7] = molecular target: T7, GABA-A receptor; alpha-5/beta-3/gamma-2 (Homo sapiens, UniProt P18507+P28472+P31644); experiment: Binding affinity for human GABA-A receptor alpha-5-beta-3-gamma-2 subunits in L(tk-) cells; format: cell-based
T7 sequence (P18507 whole entry): T1 sequence (P18507 whole entry)
T7 sequence (P28472 whole entry): T1 sequence (P28472 whole entry)
T7 sequence (P31644 whole entry): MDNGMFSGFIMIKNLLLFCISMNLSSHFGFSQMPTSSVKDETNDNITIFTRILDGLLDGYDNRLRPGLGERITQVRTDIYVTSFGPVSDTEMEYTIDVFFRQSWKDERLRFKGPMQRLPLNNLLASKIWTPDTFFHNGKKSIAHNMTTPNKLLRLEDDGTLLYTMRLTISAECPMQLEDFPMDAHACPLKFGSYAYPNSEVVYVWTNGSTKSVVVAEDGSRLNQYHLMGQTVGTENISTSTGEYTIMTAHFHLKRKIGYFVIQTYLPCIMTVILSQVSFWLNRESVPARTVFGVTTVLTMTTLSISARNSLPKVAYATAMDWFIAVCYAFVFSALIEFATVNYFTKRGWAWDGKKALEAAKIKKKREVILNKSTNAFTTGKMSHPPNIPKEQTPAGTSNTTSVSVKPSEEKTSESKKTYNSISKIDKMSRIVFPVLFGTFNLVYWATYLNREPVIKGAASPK

[8] = molecular target: T3, GABA-A receptor; alpha-3/beta-3/gamma-2 (Homo sapiens); experiment: Maximum percent change compared to GABA EC20 against GABA-A alpha-3-beta-3-gamma-2 receptor; format: functional
[9] = molecular target: T5, GABA-A receptor; alpha-5/beta-3/gamma-2 (Homo sapiens); experiment: Maximum percent change compared to GABA EC20 against GABA-A alpha-5-beta-3-gamma-2 receptor; format: functional
[10] = molecular target: T4, GABA-A receptor; alpha-1/beta-3/gamma-2 (Homo sapiens); experiment: Maximum percent change compared to GABA EC20 against GABA-A alpha-1-beta-3-gamma-2 receptor; format: functional
[11] = Peak plasma concentration in rat at a dose of 3 mg/kg; format: ADME, organism-based; design: dose 3 mg/kg; conditions: read-out: Concentration
In short: (§1)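 Plasma concentrations were followed to derive peak level and half-life.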

[12] = molecular target: GABA-A receptor; alpha-2/beta-3/gamma-2 (Homo sapiens) (UniProt P18507+P28472+P47869); experiment: Maximum percent change compared to GABA EC20 against GABA-A alpha-2-beta-3-gamma-2 receptor; format: functional
[13] = Oral bioavailability in rat at a dose of 3 mg/kg; format: ADME, organism-based; conditions: in vivo, read-out: Bioavailabiility; in short: as §1
[14] = Half-life in rat at a dose of 3 mg/kg; format: ADME, organism-based; design: dose 3 mg/kg; conditions: in vivo; in short: as §1
[15] = molecular target: T6, GABA-A receptor; alpha-1/beta-3/gamma-2; experiment: Binding affinity for human GABA-A receptor alpha-4-beta-3-gamma-2 subunits in L(tk-) cells; format: cell-based

SMILES	Ki [1] [nM]	Ki [2] [nM]	Activity [3] [%]	Activity [4] [%]	Activity [5] [%]	Ki [6] [nM]	Ki [7] [nM]	Efficacy [8] [%]	Efficacy [9] [%]	Efficacy [10] [%]	Cmax [11] [ng/mL]	Efficacy [12] [%]	bioavailability [13] [%]	half-life [14] [h]	Ki [15] [nM]
Cc1cccc(COc2nn3c(C4CC4)nnc3c3ccccc23)n1	3.1	9.7	-13	-15	26	32	0.92	–	–	–	–	–	–	–	–
c1ccc(-c2nnc3c4c(c(OCc5ccccn5)nn23)C2CCC4CC2)cc1	12	26	–	–	–	–	1.2	38	18	51	179	23	33	1	71
